The EternaBench riboswitch data

System: MS2 coat protein
Test: apparent Kd, MS2 coat protein; higher = weaker binding; RNA-MaP array
Method in brief: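 Designed RNAs were transcribed in place on an Illumina sequencing chip from sequenced DNA templates. At room temperature and with or without input ligand, they were incubated with fluorescently labeled MS2 coat protein from 1.5 nM to 3 μM, for 0.8–1.5 h at the lowest and 10–20 min at the highest concentrations. Apparent Kd is the median of the binding-curve fits made per cluster, with designs measured on fewer than 10 clusters excluded.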

[1] = designed as: OFF switch for flavin mononucleotide, no ligand
[2] = ligand present: flavin mononucleotide, designed as: OFF switch for flavin mononucleotide
[3] = designed as: ON switch for flavin mononucleotide, no ligand
[4] = ligand present: flavin mononucleotide, designed as: ON switch for flavin mononucleotide
[5] = designed as: ON switch for theophylline, no ligand
[6] = ligand present: theophylline, designed as: ON switch for theophylline
[7] = designed as: OFF switch for theophylline, no ligand
[8] = ligand present: theophylline, designed as: OFF switch for theophylline

Sequence | apparent Kd [1] | apparent Kd [2] | apparent Kd [3] | apparent Kd [4] | other results
UGCCAACAUGAGGAUCACCCAUGUCAGGAUAUCCGGGAGCACUUCAGUAGAAUCCGCUGGAGAAGGGACAUAGG | 0.0243 µM | 0.0217 µM | – | – | –
GCGGACGAUGAGAAGGUAGUAAGGUAGGACAUGAGGAUCACCCAUGUAUGAACUAUCCCAACAACUAAGGAUAUCAGCAACCCU | 0.00734 µM | 0.00577 µM | – | – | –
AUGAACAACCAGAAGGCAACGUUGGCCCAAGUUUGAGGAUAUGGACGUGGAAGUUCGCACAUGAGGAUCACCCAUGUAGAUCAG | 0.014 µM | 0.0128 µM | – | – | –
CAUUAUCGCGUUAGGAUAUGAACAAGAAAUCGGCUACAGAAGGAACAUGAGGAUCACCCAUGUAUGAUCAAGAC | 0.0131 µM | 0.0106 µM | – | – | –
UGGCACAAGUUAGGAUAUAGCACUUCUGUAAAGCUAGAAGGAACGUUGCACAUGAGGAUCACCCAUGUCAGUAAUUGAUAUGUA | 0.0101 µM | 0.0126 µM | – | – | –
AAAUGCAUUCGAGGAUAUGUCAUGAUGUUGUAAACAGAAGGCGAGGCAUCGACAUGAGGAUCACCCAUGUGCACAGGUAAAAGU | – | – | 0.0376 µM | 0.0164 µM | –
ACGUAGUGCCGAGGAUAUGUAACAUGAGGAUCACCCAUGUUCUCUAACAGGUCGAUUUUAAGCACACAGAAGGCGGGUGUUGAU | 0.0114 µM | 0.0118 µM | – | – | –
GCAUUCGGAUUAGGAUAUCUACAUCAUUCGUUUGGGAUAGAGCUACAUGAGGAUCACCCAUGUGUAGAGAAGGAAUAUGAACAC | – | – | 0.079 µM | 0.0839 µM | –
GGUUAACAUGAGGAUCACCCAUGUUAGGAUAUGCUACAGAGUCUGGUCCCUGGAAAUGGCAGAAGGAACGUGUU | 0.0172 µM | 0.0162 µM | – | – | –
AUGUGCAAUACGGAUACCAGCCCGUGUAGAUACAUGAGGAUCACCCAUGUCAAUGUAAAUGGCCCUUGGCAGCCGUUUGGGAGGC | – | – | – | – | apparent Kd [5]: 0.0157 µM; apparent Kd [6]: 0.0118 µM
ACGUGGGUAACCAAGGAUAUAUUUACACCCACAUGAGGAUCACCCAUGUUCUUGCAGGCAUAUAAAUAGAAGGUGGAAACGCAGUG | – | – | 0.379 µM | 0.129 µM | –
AUGCACAUCUAGGAUACCAGCACCCUUAUGUCACUAGUUAACAUGAGGAUCACCCAUGUUUGCCCUUGGCAGCCUCAUUGACCAU | – | – | – | – | apparent Kd [7]: 0.0685 µM; apparent Kd [8]: 0.172 µM
GAGACAGGGCAGAAGGUUCUAAACGGCUAAAUGAAAGGAUAUGCAAACAUUGACAUGAGGAUCACCCAUGUGUUAAAAGCUACG | 0.0121 µM | 0.00988 µM | – | – | –
CCCACAAGCACGGCCGCCACUAUAUUAAUUACUGUCCUAGAACAUGAGGAUCACCCAUGUUAAUGUAGGACCGGGUGCGGGCCCG | – | – | – | – | apparent Kd (designed as: OFF switch for tryptophan, no ligand): 0.00957 µM; apparent Kd (ligand present: tryptophan, designed as: OFF switch for tryptophan): 0.0128 µM
AUUGAACAUGAGGAUCACCCAUGUGCGGGUGGUAUAGGAUAUGCAGGAUCCUAAGAGUAAGCAGAAGGAUACACCG | – | – | 0.445 µM | 0.0334 µM | –
ACAUGAGGAUCACCCAUGUUUGGGCAAAGAUUGAUUGACACGAGAAGGGCCCGCGUACGUCGUAGGCAGGAUAUCGAGUACCGG | 0.0322 µM | 0.0311 µM | – | – | –
AUGUAACAUGAGGAUCACCCAUGUAAGGAUAUGCAACAAAACUCUGAAUCGUAAGUUCGCAGAAGGUACAUUAG | 0.0284 µM | 0.0273 µM | – | – | –
ACUAGGGACCUGACAUGAGGAUCACCCAUGUUCUCGGAUCACAAGGAUAUCCGCACGUACCUGUGGGAGAAGGUGUCGUCCCAC | – | – | 0.026 µM | 0.0218 µM | –
GCGGGAGAUCAGAAGGCUAUAACGUUUCACAUGAGGAUCACCCAUGUGGGCUCCUAGGGAUGGAUAGAGGAUAUGACCGAAUAU | 0.0129 µM | 0.0133 µM | – | – | –
GAAUGGAAAGGAUAUCGCUGUUCUGACAUGAGGAUCACCCAUGUACGUGUUAGCUUGUUUCGAGAAGGUUCCACUC | 0.0156 µM | 0.0218 µM | – | – | –
UAAAAGUUAGGAUAUACUAGUGAGCAAUGAAUAACAAAGUAACAUGAGGAUCACCCAUGUAGAAGGAACUGCAG | 0.0121 µM | 0.0124 µM | – | – | –
CAGGCAUGUAUAGGAUAUUGGGCUGGACGCGUUGUCGGUCGUUCCAACAUGAGGAUCACCCAUGUCAAGAAGGAUAUGCAUUCG | – | – | 0.0388 µM | 0.0273 µM | –
UCAUUGUGAGGAUAUUGAUAGCGGACCUUGAUUCUGUACAACAAGAAGGCACAUGAGGAUCACCCAUGUCAUCA | 0.0164 µM | 0.0584 µM | – | – | –
UCGAACUAACAAGGAUAUACGCGGGUCGAAACGGUAGAAGGUGUCAACGGUAUCUCACAUGAGGAUCACCCAUGUCGGCAGGGA | 0.135 µM | 0.103 µM | – | – | –

Sequence | apparent Kd [1] | apparent Kd [2] | apparent Kd [3] | apparent Kd [4] | other results
AAAUGGAUCGAAGGAUAUCCCCAGACAUGAGGAUCACCCAUGUGAGGGUACAGUUAUUGUUAUCAGGAGAAGGUCGCAUUCAAA | 0.0103 µM | 0.0095 µM | – | – | –
CAAAGUUUUAAGAAGGGAUCGAUUAGAUUCACAUGAGGAUCACCCAUGUAGCCGGGACGGAGAGAUCAGGAUAUUAAAGAUGUC | 0.0558 µM | 0.0319 µM | – | – | –
AUGAAGCUAAGAGAUACCAGUGACCACAGAUACAUGAGGAUCACCCAUGUCUCAAAUUGUCACCCUUGGCAGCUCACUAUCGAAG | – | – | – | – | apparent Kd [5]: 0.0102 µM; apparent Kd [6]: 0.00926 µM
AGCAUGACAGCAGGAUAUGCGAACAGAAAUAGUGCAGAAGGGCUUUACACAUGAGGAUCACCCAUGUCCGCAAGGAUGCGUAUG | – | – | 0.0411 µM | 0.0194 µM | –
GAAAAUACAUGAGGAUCACCCAUGUGGUGGCGUCAGAUUGGUUAGGAUAUCUUGGCGGGAUACUGAGAGAAGGAACUUUGAAGG | 0.181 µM | 0.136 µM | – | – | –
UGGUUAACAUGACAUGAGGAUCACCCAUGUCUUGGAAUUACAAGAAGGAAGGACACAGGUAGACCUUAGGAUAUUGUGACUUGA | – | – | 0.0246 µM | 0.0116 µM | –
UAAUCAGUGAUAGGAUAUCGUAGCUCAGAUAGGCGAGAAGGAUCUGACUCCACAUGAGGAUCACCCAUGUUGUACAUACAGGAC | – | – | 0.0195 µM | 0.0171 µM | –
CACAUGUAAGGAUAUAGUGAACUAAAGCAACUAGAUGUAAACUAGAAGGUACAUGAGGAUCACCCAUGUAAAGG | 0.0173 µM | – | – | – | –
GUACAGGAGGAAGGAUAUAAUGCACAUGAGGAUCACCCAUGUAAGAGGAAAUCACCAUAACUGAUUUAGAAGGACCAGCAAAAC | 0.012 µM | 0.0113 µM | – | – | –
CCCAUUGAGGAGGAUAUACUAUUGGAGACUCUCGUAGAAGGCCUGACAUGAGGAUCACCCAUGUACGUGAUAUC | 0.121 µM | 0.0767 µM | – | – | –
AACUUUCCCUAGAAGGUCGUGUUACAACAUGAGGAUCACCCAUGUCGCCCUAGGGCUGCUGCCGCGAAGGAUAUAGGUCCGGAG | – | – | 0.00577 µM | 0.00532 µM | –
AAACAGGAAGGAUAUACAUGAGGAUCACCCAUGUCAAAUAAAACAAAUAAGCAAGAAUGUAGAAGGACCAAAAU | 0.0172 µM | 0.0128 µM | – | – | –
UACCGGUGACUCGAUACCAGUCCUCUAAAAUACAUGAGGAUCACCCAUGUAACCUUCCCAGACCCUUGGCAGCGACACAUGGAUA | – | – | – | – | apparent Kd [5]: 0.145 µM; apparent Kd [6]: 0.0382 µM
AAAAGAGAAGGAUAUACAGGAAAAGAAAAGAUAUUUCAAUAACAUGAGGAUCACCCAUGUAGAAGGACUAAUAG | 0.0118 µM | 0.00974 µM | – | – | –
GCUAGUAGAGAGAAGGAGCUUGAAUAUUUAGCGCUAGGAUAUCUUCGGUAGCCGUAGAGCAUACAUGAGGAUCACCCAUGUCCG | – | – | 0.0527 µM | 0.0278 µM | –
AGGCCACAUGAGGAUCACCCAUGUAAGGAUAUUGGAGCAUGGAAACGCUGUGCGCAUGCAAGAAGGUACACGGA | 0.0247 µM | 0.0205 µM | – | – | –
CUGUUUGGAGAGGAUAUGUCGGGAAGCUAAUCAACAGAAGGCUCAACAUGAGGAUCACCCAUGUCGGGUGCGUA | 0.0168 µM | 0.0491 µM | – | – | –
UUAUGUGACGAGGAUAUGAAAAGGAGUGGUGAAUCAGAAGGCGUAACAUGAGGAUCACCCAUGUCAGUGGGCCU | 0.0496 µM | 0.0713 µM | – | – | –
UGUCCCACGCAAGUACAUGAGGAUCACCCAUGUCUGAACCAGAGAAGGAGAGUUAUACUGGAAAUCUAGGAUAUCUGACAGACU | 0.0433 µM | 0.0505 µM | – | – | –
UCGGUACAUGAGGAUCACCCAUGUCGUCACAGAGCAGGAUAUUCAGGCUUCAGAGGUCGCGAAGAAGGGCUGGUGC | – | – | 0.0119 µM | 0.00902 µM | –
UGAGCAUCCCAGAAGGAUAUAUGGUCGUAAACAUGAGGAUCACCCAUGUUCCAUUUAGGACUCAAAUAGAAGGUCUCGGGCCAGAC | – | – | 0.0136 µM | 0.0117 µM | –
ACAUGAGGAUCACCCAUGUUGUCAUAGCAACUUUACAGGAGGAGAAGGCGAGGUUGGGCUGCCCUCGAGGAUAUCCGUAGAAAA | – | – | 0.0104 µM | 0.00645 µM | –
CGCAGGGCCCAGAAGGGCAUAAUGUUAGACUACAUGAGGAUCACCCAUGUGCCACGAGAGGUUGUGCAGGAUAUGGAUCUAUUG | – | – | 0.0567 µM | 0.0239 µM | –
GAAGAGAGGAUACCGUUUGUAUACAACGAUACCAGUGGUAUGUAUCACCCUUGGCAGCGUGAGACAUGAGGAUCACCCAUGUGGC | – | – | – | – | apparent Kd [7]: 0.0212 µM; apparent Kd [8]: 0.0216 µM
